OX1R antag-1: human HCRTR1 antagonism. O43613. CHO/OX1R cells, Fluo-8 calcium fluorescence, orexin A. inhibition, % at 5 µM. hit rate 0.43% among 330,000;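 active means inhibition above its plate's threshold, mean inhibition of all tested compounds on the plate plus 3 SD, cut at about 37% in these data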
Target sequence (O43613 whole entry, looked up): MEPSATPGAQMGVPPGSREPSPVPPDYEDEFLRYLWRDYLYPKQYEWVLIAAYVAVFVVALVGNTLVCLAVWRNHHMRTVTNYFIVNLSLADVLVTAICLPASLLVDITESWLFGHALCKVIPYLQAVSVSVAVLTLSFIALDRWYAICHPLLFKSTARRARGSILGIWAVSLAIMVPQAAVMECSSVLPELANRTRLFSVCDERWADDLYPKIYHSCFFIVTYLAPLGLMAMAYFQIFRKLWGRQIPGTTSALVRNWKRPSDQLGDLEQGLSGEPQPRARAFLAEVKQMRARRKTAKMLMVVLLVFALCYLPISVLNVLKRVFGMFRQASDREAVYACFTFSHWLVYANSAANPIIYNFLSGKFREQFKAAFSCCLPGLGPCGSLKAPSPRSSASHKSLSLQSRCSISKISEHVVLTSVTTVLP
OX1R antag-2: antagonists of human orexin 1 receptor (OX1R). AID 485270. O43613. hit rate 1.8% among 330,000. inhibition, % at 6.6 µM. OX1R-expressing cells, FRET antagonist read-out; in the data active means inhibition mostly above about 38%, no sharp cut-off; inactive means mostly below about 40%
GalR3 antag: antagonists of human GalR3; O60755; HEK293 GalR3-CNG cAMP membrane potential fluorescence; galR3 body fused to GalR1 C-terminus; inhibition, % at 3 µM; hit rate 0.44% among 360,000; AID 651719;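 active means inhibition above the screen-wide average plus 3 SD, cut at about 13% in these data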;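 further: forskolin and galanin both at EC90 stimulate the cells; cAMP rise reported by CNG channel membrane potential dye signal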
CHO parental Ca: counter-screen: ATP calcium response change in parental CHO cells; hit rate 0.63% among 330,000; parental CHO-K1, ATP-induced calcium, Fluo-8 fluorescence; inhibition, % at 5.6 µM;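 active means inhibition above that plate's mean sample inhibition plus 3 SD, cut at about 26% in these data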
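Measured by: calcium-sensitive Fluo-8 fluorescence / Test system: CHO parental line / Controls: ATP-challenged DMSO wells low, unchallenged DMSO wells high / Measure: % inhibition / Compound: single nominal dose of 5.6 µM per compound / Replicates: single well per compound, no replicates / Reagent: ATP as calcium-mobilizing challenge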
TAAR1 antagonist: human TAAR1 antagonism; Q96RJ0; CHO RD-HGA16 TAAR1, Fluo-8 calcium fluorescence, antagonist; inhibition, % at 3 µM; hit rate 1.5% among 360,000; AID 624466;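 active means inhibition above a per-plate cutoff, the mean inhibition of test compounds on that plate plus 3 SD, cut at about 49% in these data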
Target sequence (Q96RJ0 whole entry, looked up): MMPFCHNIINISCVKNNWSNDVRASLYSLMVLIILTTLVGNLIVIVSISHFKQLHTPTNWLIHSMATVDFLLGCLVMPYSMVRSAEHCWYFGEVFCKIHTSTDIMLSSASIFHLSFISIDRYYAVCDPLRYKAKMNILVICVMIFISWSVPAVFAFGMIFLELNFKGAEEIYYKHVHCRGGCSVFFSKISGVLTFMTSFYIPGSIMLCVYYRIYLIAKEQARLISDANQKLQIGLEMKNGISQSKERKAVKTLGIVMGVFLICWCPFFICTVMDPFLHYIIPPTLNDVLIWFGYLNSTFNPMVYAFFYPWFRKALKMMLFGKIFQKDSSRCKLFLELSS
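System: RD-HGA16 CHO cells with stable hTAAR1 and Gα16 | Probe or stimulus: EC80 β-phenethylamine stimulus | Dosing: 3 µM, single point | Times: Dye loading 75 min at 37 °C, then 30 min room temperature | Measured by: Fluo-8 calcium-sensitive fluorescence | Read-out basis: % inhibition of agonist calcium response | Replicates: n of 1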
TAAR1 agonist: human TAAR1 agonism. Q96RJ0. CHO RD-HGA16 TAAR1, Fluo-8 calcium fluorescence; vehicle wells 0%, saturating PEA agonist 100%. activation, % at 3 µM. hit rate 0.99% among 360,000;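 active means activation above the mean activation of all test compounds in the run plus 3 SD, cut at about 38% in these data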
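Signal – calcium-sensitive Fluo-8 signal, excitation 470-495, emission 515-575 nm · System – RD-HGA16 (CHO) cells co-expressing Gα16 and hTAAR1 · Incubation – 17-24 h seeding, 75 min 37 °C dye, 30 min RT · Compound dosing – 3 µM single concentration · Repeats – no replicates (n 1)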
TAAR1 nonsel count: nonselective antagonism, TAAR1 counter-screen; shares compounds with TAAR1 antagonist; counterscreen cell line, calcium fluorescence, antagonist mode; inhibition, % at 3 µM; hit rate 77% among 2,400; in the data active means inhibition above about 22%;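 further: CHO-Ga16 host cells stimulated with ATP at an EC80 level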
TAAR1 ant conf: human TAAR1 antagonism, confirmed | inhibition, % at 3 µM | AID 651785 | hit rate 40% among 2,400 | shares compounds with TAAR1 antagonist | TAAR1-expressing cells, fluorescence antagonist read-out; in the data active means inhibition above about 49%;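 further: CHO-Ga16 host cells challenged with agonist PEA near its EC80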
Ga16 nonsel ag: counter-screen for TAAR1 antagonists: nonselective Ga16 agonists. shares compounds with TAAR1 antagonist. Ga16-expressing cells, calcium fluorescence, agonist counterscreen. activation, % at 3 µM. hit rate 18% among 2,400. AID 651953; in the data active means activation above about 12%
TAAR1 ag counter: activates human TAAR1 in antagonist counter-screen. activation, % at 3 µM. shares compounds with TAAR1 antagonist. hit rate 2% among 2,400. hTAAR1 cell line, fluorescence activation, agonist mode; in the data active means activation above about 37%;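 further: CHO cells stably expressing TAAR1 with calcium dye readout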
A number is an active result; n = inactive; x = no result given. Shown are actives, neighbours in structure and some others; about 4.3% of the full set was active somewhere.

SMILES | OX1R antag-1 | OX1R antag-2 | GalR3 antag | CHO parental Ca | TAAR1 antagonist | TAAR1 agonist | TAAR1 nonsel count | TAAR1 ant conf | Ga16 nonsel ag | TAAR1 ag counter
COCCCNC(=O)c1cn(C)c(=O)c2c1c1ccccc1n2C | n | n | n | n | n | n | x | x | x | x
Oc1ccc(-c2nc3ccccn3c2NCc2ccc3c(c2)OCO3)cc1 | n | n | n | n | 55.2 | n | 30.1 | 53.4 | n | n
Cn1cc(C(=O)NCCN2CCN(c3cccc(Cl)c3)CC2)c2c3ccccc3n(C)c2c1=O | n | n | n | n | 56.3 | n | 28.9 | n | n | n
CC1(C(=O)Nc2cccc3c2CCCC3)CCN1C(=O)c1cccc(F)c1 (configuration not stated) | x | x | n | x | n | n | x | x | x | x
COc1cc(-c2nc(C(=O)NCC3CCCO3)cc3c2[nH]c2ccccc23)cc(OC)c1OC (configuration not stated) | n | n | n | n | 61 | n | 28 | n | n | n
CC(C)(C)OC(=O)C[C@H]1C/C=C\C[C@@H](CC(=O)N(CCO)Cc2ccccc2)C(=O)NC[C@H](c2ccccc2)OC1=O | n | n | n | n | n | n | x | x | x | x
Cc1noc(C)c1CSCC(=O)Nc1nc(-c2ccc(F)c(F)c2)cs1 | n | n | n | n | 81.5 | n | 49.2 | 58.0 | n | n
COc1ccc(/C=C2\CCc3ccccc3C2=O)cc1CN1CCOCC1 | n | n | n | n | n | n | x | x | x | x
O=C(Cc1c[nH]c2ccccc12)Nc1ccc(Nc2cccnc2)c(-c2cccc(Cl)c2)c1 | x | x | n | x | 71.5 | n | 28.7 | n | n | n
CC(C)COc1cccc(C(=O)N(CC(=O)Nc2ccccc2C(F)(F)F)Cc2ccco2)c1 | n | n | n | n | 60.6 | n | n | n | n | n
O=C1c2cccc(OCC(=O)N3CCCc4ccccc43)c2CCN1Cc1ccc(Br)cc1 | n | n | n | n | 70.7 | n | 39.5 | 51.2 | n | n
NS(=O)(=O)c1ccc(CNC(=O)c2cc(-c3ccccc3)nc3ccccc23)cc1 | n | n | n | n | 64.8 | n | 32.4 | n | n | n
COc1ccccc1C=NNC(=O)c1ccccc1OCCOc1ccccc1 | n | n | n | n | 61.6 | n | 21.4 | 51.1 | n | n
Cn1cc(CNC(=O)c2cc(COc3ccc4c(c3)CCCC4)on2)cn1 | n | n | n | n | n | n | x | x | x | x
S=c1nc2[nH]c3ccccc3c2n[nH]1 | x | x | n | x | n | n | x | x | x | x
Cc1cc(C)c(C(N)=O)c(SCC(=O)c2cc(C)c(C)cc2C)n1 | n | n | n | n | n | n | x | x | x | x
COc1cc(OC)cc(OC(=O)C2CCN(C3=NS(=O)(=O)c4ccccc43)CC2)c1 | n | n | n | n | n | n | x | x | x | x
CCc1noc(C)c1C(=O)Nc1nc(-c2ccc(NC(C)=O)cc2)cs1 | n | 57.9 | n | n | 69.7 | n | 28.9 | n | 21.8 | n
COc1cccc(/C=N/Nc2nnc3c(n2)[nH]c2ccccc23)c1OC | n | 45.4 | n | n | 60.8 | n | n | n | n | n
CCCn1c(C)c(CC(=O)Nc2ccc(N(C)c3ccccn3)cc2)c2ccccc21 | x | x | n | x | n | n | x | x | x | x
COc1ccc(C(=O)NCC2CCN(C(=O)C(=O)c3cccs3)CC2)c(OC)c1 | x | x | n | x | n | n | x | x | x | x
CCOc1ccc(CCN2C(=S)N([C@@H](CC(C)C)CN3CCCC3CN3C(=S)NC[C@@H]3Cc3ccccc3)C[C@@H]2CC(C)C)cc1 (some centres not stated) | x | x | n | x | n | n | x | x | x | x
CN(C)c1nc(OCCNC(=O)Nc2ccc(Cl)cc2)nc(N(C)C)n1 | n | n | n | n | n | n | x | x | x | x
COc1ccc(C(=O)Nc2nc(CC(=O)NCCc3ccccc3OC)cs2)cc1 | n | n | n | n | 57.4 | n | 26.8 | n | n | n
NC(=O)c1nsc(C(=O)N(CC(=O)NC2CCCC2)c2cnc3ccccc3c2)c1N | n | n | x | n | x | x | x | x | x | x
SMILES | OX1R antag-1 | OX1R antag-2 | GalR3 antag | CHO parental Ca | TAAR1 antagonist | TAAR1 agonist | TAAR1 nonsel count | TAAR1 ant conf | Ga16 nonsel ag | TAAR1 ag counter
Cn1ncc(Br)c1C(=O)N/N=C/c1cccc(OC2CSC2)c1 | n | n | n | n | n | n | x | x | x | x
CCn1c(SCC(=O)N2CCc3ccccc32)nnc1-c1c[nH]c2ccccc12 | n | n | n | n | 55 | n | n | n | n | n
O=S(=O)(c1ccccc1Br)N1CCN(c2ncccn2)CC1 | n | n | n | n | n | n | x | x | x | x
COc1ccnc(Oc2ccccc2)c1C(=O)N/C=N/OCc1ccccc1 | n | n | n | n | n | n | x | x | x | x
Cc1cccn2c(=O)c3cc(C#N)c(=NC(=O)c4cccs4)n(CCCOC(C)C)c3nc12 | n | n | n | n | 67.4 | n | 24.3 | n | n | n
COc1cccc(C=NNc2nc3ccccc3s2)c1OC | x | x | n | x | n | n | x | x | x | x
CC(C)NC(=O)Nc1cccc2c1O[C@H](CN(C)S(C)(=O)=O)[C@@H](C)CN([C@H](C)CO)C2=O | n | n | n | n | n | n | x | x | x | x
CC(=O)c1ccc(OCCCC(=O)NNC(=O)c2ccccn2)cc1 | n | n | n | n | n | n | x | x | x | x
CC1(C)c2[nH]c3ccccc3c2C[C@@H]2C(=O)N(c3ccc(F)cc3F)C(=O)N21 | n | n | n | n | 60.6 | n | 40.4 | 52.1 | 17.1 | n
CC(C)C(=O)NC(=S)Nc1ccc(S(=O)(=O)N(C)Cc2ccccc2)cc1 | n | n | n | n | 69.2 | n | 33.7 | 50.1 | n | n
CC(=O)N1CCN(c2ccccc2NC(=O)c2ccc(-c3cccc([N+](=O)[O-])c3)o2)CC1 | n | n | n | n | 66 | n | 28 | 49 | n | n
COc1cc(/C=C/C(=O)NCC2CCCCC2)cc(OC)c1OC | n | n | n | n | n | n | x | x | x | x
C[C@@H]1CN([C@@H](C)CO)C(=O)CCCn2cc(nn2)CO[C@H]1CN(C)S(=O)(=O)c1cn(C)cn1 | x | x | n | x | n | n | x | x | x | x
CCOC(=O)COn1c(=O)c(-c2ccccc2)[n+]([O-])c2ccccc21 | n | n | n | n | n | n | x | x | x | x
O=C(CSc1c(Cl)cccc1Cl)N1CCC(c2nc3ccccc3s2)CC1 | n | n | n | n | 59.1 | n | 44.0 | 50.0 | 11.5 | n
CCOC(=O)C1=C(C)Nc2ccccc2N=C1NC(=O)c1oc2ccccc2c1COC | n | 30 | n | n | 70 | n | 30 | n | n | n

Bioassay records (PubChem BioAssay)
